From ChEMBL document CHEMBL3871279, “Bioactive Formylated Flavonoids from Eugenia rigida: Isolation, Synthesis, and X-ray Crystallography” (J Nat Prod, 2016)
Converted amounts (≈) assume the structure as drawn. “And” between values parts separate entries of the source, which are not always exact repeats. Equal entries are not always repeated.

Experiments:
Nakaseomyces glabratus [1] = assay: Antimicrobial activity against Candida glabrata ATCC 90030 after 46 to 50 hrs by broth microdilution method; assay type: functional
Method in brief: (§1)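 Modified CLSI broth microdilution. Samples serially diluted in 20% DMSO–saline and plated in duplicate. Inocula set by correcting OD630 of suspensions in incubation broth to final target inocula. Amphotericin B drug control. Plates read before and after incubation at 530 nm, or at 544ex/590em for A. fumigatus. IC50 is the concentration giving 50% growth relative to controls. MIC is the lowest concentration allowing no growth.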

Cryptococcus neoformans [2] = assay: Antimicrobial activity against Cryptococcus neoformans ATCC 90113 after 70 to 74 hrs by broth microdilution method; assay type: functional; method in brief: as §1
Cryptococcus neoformans [3] = assay: Fungicidal activity against Cryptococcus neoformans ATCC 90113 after 70 to 74 hrs by broth microdilution method; assay type: functional
Method in brief: (§2)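 Fungicidal end point from the broth microdilution plates (20% DMSO–saline serial dilutions, duplicate wells, OD630-corrected inocula, amphotericin B control). 5 μL from each clear well transferred to agar and incubated. MFC is the lowest test concentration allowing no growth on agar.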

Staphylococcus aureus [4] = assay: Antimicrobial activity against Staphylococcus aureus ATCC 29213 by broth microdilution method; assay type: functional
Staphylococcus aureus [5] = assay: Antimicrobial activity against methicillin-resistant Staphylococcus aureus ATCC 33591 by broth microdilution method; assay type: functional
[6] = Cytotoxicity against human SK-MEL cells assessed as reduction in cell viability after 48 hrs by neutral red dye-based assay; assay type: functional
Method in brief: (§3)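 Cell lines from ATCC, seeded at 25 000 cells/well and incubated 24 h. Samples added at several concentrations, then 48 h further incubation. Viability read by modified Neutral Red uptake. IC50 taken from dose–response curves of percent decrease in viability against concentration. Doxorubicin positive control, DMSO vehicle control.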

[7] = Cytotoxicity against human KB cells assessed as reduction in cell viability after 48 hrs by neutral red dye-based assay; assay type: functional; method in brief: as §3
[8] = Cytotoxicity against human BT549 cells assessed as reduction in cell viability after 48 hrs by neutral red dye-based assay; assay type: functional; conditions: BT-549, 48 h; method in brief: as §3
[9] = Cytotoxicity against human SKOV3 cells assessed as reduction in cell viability after 48 hrs by neutral red dye-based assay; assay type: functional; conditions: SK-OV-3, 48 h; method in brief: as §3
[10] = Cytotoxicity against human HeLa cells assessed as reduction in cell viability after 48 hrs by neutral red dye-based assay; assay type: functional; method in brief: as §3
[11] = Cytotoxicity against African green monkey Vero cells assessed as reduction in cell viability after 48 hrs by neutral red dye-based assay; assay type: toxicity; conditions: African green monkey (Chlorocebus sabaeus); method in brief: as §3
[12] = Cytotoxicity against pig LLC-PK1 cells assessed as reduction in cell viability after 48 hrs by neutral red dye-based assay; assay type: toxicity; conditions: pig (Sus scrofa); method in brief: as §3
Nakaseomyces glabratus [13] = assay: Fungicidal activity against Candida glabrata ATCC 90030 after 46 to 50 hrs by broth microdilution method; assay type: functional; method in brief: as §2
Pichia kudriavzevii [14] = assay: Antimicrobial activity against Candida krusei ATCC 6258 after 46 to 50 hrs by broth microdilution method; assay type: functional; method in brief: as §1
Candida albicans [15] = assay: Antimicrobial activity against Candida albicans ATCC 90028 after 46 to 50 hrs by broth microdilution method; assay type: functional; method in brief: as §1
Candida albicans [16] = assay: Fungicidal activity against Candida albicans ATCC 90028 after 46 to 50 hrs by broth microdilution method; assay type: functional; method in brief: as §2
Pichia kudriavzevii [17] = assay: Fungicidal activity against Candida krusei ATCC 6258 after 46 to 50 hrs by broth microdilution method; assay type: functional; method in brief: as §2
Aspergillus fumigatus [18] = assay: Antimicrobial activity against Aspergillus fumigatus ATCC 204305 after 46 to 50 hrs by broth microdilution method; assay type: functional; method in brief: as §1
Aspergillus fumigatus [19] = assay: Fungicidal activity against Aspergillus fumigatus ATCC 204305 after 46 to 50 hrs by broth microdilution method; assay type: functional; method in brief: as §2
Staphylococcus aureus [20] = assay: microbe, parasite or virus in culture; conditions: ATCC 29213
Staphylococcus aureus [21] = assay: microbe, parasite or virus in culture; conditions: ATCC 33591
[22] = Nakaseomyces glabratus, ATCC 90030

IC50 (Nakaseomyces glabratus [1]; [22])	MIC (Nakaseomyces glabratus [1]; [22])	IC50 (Cryptococcus neoformans [2])	MIC (Cryptococcus neoformans [2])	IC50 (Pichia kudriavzevii [14])	SMILES	MFC (Cryptococcus neoformans [3])	IC50 [6]	IC50 [7]	IC50 [8]	IC50 [9]	IC50 [10]	IC50 at 48 h [11]	IC50 at 48 h [12]	MFC (Nakaseomyces glabratus [13])	further results
7.2 µM	35.2 µM (≈ 10 µg/mL)	19.3 µM	–	41.2 µM	O=Cc1c(O)cc(O)c2c1O[C@@H](c1ccccc1)CC2=O	–	> 10 µM	> 10 µM	> 10 µM	> 10 µM	> 10 µM	> 10 µM	> 10 µM	70.4 µM (≈ 20 µg/mL)	–
6.7 µM	35.2 µM (≈ 10 µg/mL)	63.2 µM	70.4 µM (≈ 20 µg/mL)	33.2 µM	O=Cc1c(O)cc2c(c1O)C(=O)C[C@@H](c1ccccc1)O2	–	> 10 µM	> 10 µM	> 10 µM	> 10 µM	> 10 µM	> 10 µM	> 10 µM	70.4 µM (≈ 20 µg/mL)	–
7.4 µM	35.2 µM (≈ 10 µg/mL)	44.4 µM	70.4 µM (≈ 20 µg/mL)	29.9 µM	O=Cc1c(O)cc(O)c2c1O[C@H](c1ccccc1)CC2=O	70.4 µM (≈ 20 µg/mL)	> 10 µM	> 10 µM	> 10 µM	> 10 µM	> 10 µM	> 10 µM	> 10 µM	–	–
–	–	24.5 µM	70.4 µM (≈ 20 µg/mL)	34.1 µM	O=Cc1c(O)cc(O)c(C(=O)/C=C/c2ccccc2)c1O	70.4 µM (≈ 20 µg/mL)	> 10 µM	> 10 µM	> 10 µM	> 10 µM	> 10 µM	> 10 µM	> 10 µM	70.4 µM (≈ 20 µg/mL)	IC50 (Candida albicans [15]): 68.9 µM; IC50 (Nakaseomyces glabratus [1]): 10 µM and 35.2 µM
12.6 µM	70.4 µM (≈ 20 µg/mL)	61.5 µM	–	–	O=Cc1c(O)cc2c(c1O)C(=O)C[C@H](c1ccccc1)O2	–	> 10 µM	> 10 µM	> 10 µM	> 10 µM	> 10 µM	> 10 µM	> 10 µM	70.4 µM (≈ 20 µg/mL)	–
10.8 µM	–	–	–	–	O=Cc1c(O)cc2oc(-c3ccccc3)cc(=O)c2c1O	–	> 10 µM	> 10 µM	> 10 µM	> 10 µM	> 10 µM	> 10 µM	> 10 µM	–	–
42.9 µM	–	28.8 µM	78.1 µM (≈ 20 µg/mL)	65.5 µM	O=C1CC(c2ccccc2)Oc2cc(O)cc(O)c21 (racemic)	–	> 10 µM	> 10 µM	> 10 µM	> 10 µM	> 10 µM	> 10 µM	> 10 µM	–	–
0.2 µM	0.7 µM (≈ 0.647 µg/mL)	0.2 µM	0.3 µM (≈ 0.277 µg/mL)	0.6 µM	C[C@@H]1[C@H](O)[C@@H](C)/C=C/C=C/C=C/C=C/C=C/C=C/C=C/[C@H](O[C@@H]2O[C@H](C)[C@@H](O)[C@H](N)[C@@H]2O)C[C@@H]2O[C@](O)(C[C@@H](O)C[C@@H](O)[C@H](O)CC[C@@H](O)C[C@@H](O)CC(=O)O[C@H]1C)C[C@H](O)[C@H]2C(=O)O [AMPHOTERICIN B]	0.3 µM (≈ 0.277 µg/mL)	–	–	–	–	–	–	–	0.7 µM (≈ 0.647 µg/mL)	MFC (Candida albicans [16]): 0.7 µM (≈ 0.647 µg/mL); MIC (Pichia kudriavzevii [14]): 1.3 µM (≈ 1.2 µg/mL); MFC (Pichia kudriavzevii [17]): 1.4 µM (≈ 1.29 µg/mL); IC50 (Aspergillus fumigatus [18]): 1.4 µM; MIC (Aspergillus fumigatus [18]): 2.7 µM (≈ 2.5 µg/mL); MFC (Aspergillus fumigatus [19]): 5.4 µM (≈ 4.99 µg/mL)
–	–	–	–	–	O=C(O)c1cn(C2CC2)c2cc(N3CCNCC3)c(F)cc2c1=O [CIPROFLOXACIN]	–	–	–	–	–	–	–	–	–	IC50 (Staphylococcus aureus [5]): 0.2 µM; MBC (Staphylococcus aureus [20]): 1.5 µM (≈ 0.497 µg/mL); MBC (Staphylococcus aureus [21]): 3 µM (≈ 0.994 µg/mL)
–	–	–	–	–	COc1cccc2c1C(=O)c1c(O)c3c(c(O)c1C2=O)C[C@@](O)(C(=O)CO)C[C@@H]3O[C@H]1C[C@H](N)[C@H](O)[C@H](C)O1 [DOXORUBICIN]	–	1.5 µM	3.8 µM	3.6 µM	2.6 µM	4 µM	> 10 µM	17 µM	–	–

SMILES	IC50 (Nakaseomyces glabratus [1]; [22])	MIC (Nakaseomyces glabratus [1]; [22])	IC50 (Cryptococcus neoformans [2])	MIC (Cryptococcus neoformans [2])	IC50 (Pichia kudriavzevii [14])	MFC (Cryptococcus neoformans [3])	IC50 [6]	IC50 [7]	IC50 [8]	IC50 [9]	IC50 [10]	IC50 at 48 h [11]	IC50 at 48 h [12]	MFC (Nakaseomyces glabratus [13])	further results
O=Cc1c(O)cc(O)c(C(=O)CCc2ccccc2)c1O	11.3 µM	69.9 µM (≈ 20 µg/mL)	10.5 µM	17.4 µM (≈ 4.98 µg/mL)	–	17.4 µM (≈ 4.98 µg/mL)	> 10 µM	> 10 µM	> 10 µM	> 10 µM	> 10 µM	> 10 µM	> 10 µM	–	IC50 (Staphylococcus aureus [4]): 17.4 µM; IC50 (Staphylococcus aureus [5]): 36.6 µM
